Results taken from ChEMBL document CHEMBL3616436, “Synthesis, cytotoxicity and antimicrobial activity of thiourea derivatives incorporating 3-(trifluoromethyl)phenyl moiety” (Eur J Med Chem, 2015).
The source made the active and inactive calls. The calls are words filed in the database; no cut-off is given here.

Legend:
CCRF-SB = assay: Cytotoxicity against human CCRF-SB cells after 96 hrs by MTT assay; format: functional
In short: (§1)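 Leukaemia/lymphoma lines seeded at 1×10^5 cells/ml in RPMI-1640 with 10% FCS and penicillin/streptomycin; incubated with serial dilutions at 37°C, 5% CO2; viability by MTT after 96 h; value is concentration reducing proliferation by 50%, with untreated controls undergoing at least three rounds of multiplication.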

Vaccinia virus = assay: Antiviral activity against Human Vaccinia virus ATCC VR-1549 infected in African green monkey Vero 76 cells assessed as reduction of virus-plaque formation after 3 days by crystal violet staining; format: functional, organism-based; conditions: Orthopoxvirus vaccinia, ATCC VR-1549, Vero, 72 h
[1] = Cytotoxicity against bovine MDBK cells assessed as cell viability after 48 to 96 hrs by MTT assay; format: cell-based, Bos taurus; conditions: cattle
[2] = Antiviral activity against Bovine viral diarrhea virus 1-NADL ATCC VR-534 infected in MDBK cells assessed as protection against virus-induced cytopathogenicity after 3 to 4 days by MTT assay; format: functional, cell-based; conditions: Bovine viral diarrhea virus isolates and strains, ATCC VR-534, MDBK
In short: (§2)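 Cells seeded in 96-well plates (BHK 5x10^4, MDBK 3x10^4 cells/well), grown overnight to confluence, infected at m.o.i. 0.01 (BHK for Reo-1, MDBK for BVDV); serial compound dilutions in maintenance medium with 0.5% inactivated FBS added after 1 h; viability by MTT after 3–4 days at 37°C; EC50 for 50% protection by linear regression.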

Escherichia coli [3] = assay: Antimicrobial activity against Escherichia coli ATCC 10538 after 18 hrs by twofold serial microdilution method; format: functional, organism-based
Pseudomonas aeruginosa [4] = assay: Antimicrobial activity against Pseudomonas aeruginosa ATCC 15442 after 18 hrs by twofold serial microdilution method; format: functional, organism-based
Pseudomonas aeruginosa [5] = assay: Antimicrobial activity against Pseudomonas aeruginosa ATCC 27863 after 18 hrs by twofold serial microdilution method; format: functional, organism-based
Candida parapsilosis = assay: Antimicrobial activity against Candida parapsilosis ATCC 22019 after 24 hrs by twofold serial microdilution method; format: functional, organism-based
Human alphaherpesvirus 1 = assay: Antiviral activity against Human herpesvirus 1 KOS ATCC VR-1493 infected in African green monkey Vero 76 cells assessed as reduction of virus-plaque formation after 3 days by crystal violet staining; format: functional, organism-based; conditions: Human alphaherpesvirus 1, KOS ATCC VR1493, Vero, 72 h
In short: (§3)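 Plaque reduction: Vero-76 at 2x10^5 cells/well grown to confluent monolayers, infected 2 h at 50–100 PFU/well; after removing unadsorbed virus, overlay of D-MEM, 1% inactivated FBS, 0.75% methylcellulose with or without serial compound dilutions; 3 days at 37°C, fixed and stained with crystal violet in 50% ethanol, plaques counted; EC50 by linear regression.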

[6] = test system: Bordetella bronchiseptica; assay: Antimicrobial activity against Bordetella bronchiseptica ATCC 4617 after 18 hrs by twofold serial microdilution method; format: functional, organism-based
[7] = test system: Mammalian orthoreovirus 1; assay: Antiviral activity against Reovirus type-1 ATCC VR-214 infected in BHK cells assessed as protection against virus-induced cytopathogenicity after 3 to 4 days by MTT assay; format: functional, cell-based; conditions: Mammalian orthoreovirus 1, ATCC VR-214, BHK; in short: as §2
Coxsackievirus B5 = assay: Antiviral activity against Human coxsackievirus B5 ATCC VR-29 infected in African green monkey Vero 76 cells assessed as reduction of virus-plaque formation after 3 days by crystal violet staining; format: functional, organism-based; conditions: Enterovirus B, ATCC VR-29, Vero, 72 h; in short: as §3
WIL2-NS = assay: Cytotoxicity against human WIL2-NS cells after 96 hrs by MTT assay; format: functional; in short: as §1
[8] = test system: Vesicular stomatitis virus; assay: Antiviral activity against Vesicular stomatitis virus ATCC VR 1540 infected in African green monkey Vero 76 cells assessed as reduction of virus-plaque formation after 2 days by crystal violet staining; format: functional, organism-based; conditions: ATCC VR 1540, Vero, 48 h
Escherichia coli [9] = assay: Antimicrobial activity against Escherichia coli ATCC 25922 after 18 hrs by twofold serial microdilution method; format: functional, organism-based
Pseudomonas aeruginosa [10] = assay: Antimicrobial activity against Pseudomonas aeruginosa NCTC 6749 after 18 hrs by twofold serial microdilution method; format: functional, organism-based
Yellow fever virus = assay: Antiviral activity against Yellow fever virus 17D infected in BHK cells assessed as protection against virus-induced cytopathogenicity after 3 to 4 days by MTT assay; format: functional, cell-based
Poliovirus 1 = assay: Antiviral activity against Poliovirus type 1 ATCC VR-1562 infected in African green monkey Vero 76 cells assessed as reduction of virus-plaque formation after 2 days by crystal violet staining; format: functional, organism-based; conditions: Enterovirus C, ATCC VR-1562, Vero, 48 h
Candida albicans [11] = assay: Antimicrobial activity against Candida albicans ATCC 90028 after 24 hrs by twofold serial microdilution method; format: functional, organism-based
[12] = Cytotoxicity against BHK cells assessed as cell viability after 48 to 96 hrs by MTT assay; format: cell-based, Mesocricetus auratus; conditions: hamster
[13] = Cytotoxicity against human MT4 cells; format: cell-based
Candida albicans [14] = assay: Antimicrobial activity against Candida albicans ATCC 10231 after 24 hrs by twofold serial microdilution method; format: functional, organism-based
CCRF-CEM = assay: Cytotoxicity against human CCRF-CEM cells after 96 hrs by MTT assay; format: functional; in short: as §1
[15] = Cytotoxicity against African green monkey Vero 76 cells assessed as cell viability after 48 to 96 hrs by crystal violet staining; format: cell-based; conditions: chlorocebus sabaeus
Escherichia coli [16] = assay: Antimicrobial activity against Escherichia coli NCTC 8196 after 18 hrs by twofold serial microdilution method; format: functional, organism-based
[17] = test system: Human immunodeficiency virus 1; assay: Antiviral activity against HIV1 3B infected in human MT4 cells assessed as protection against virus-induced cytopathogenicity by MTT assay; format: functional, organism-based; conditions: Human immunodeficiency virus 1, 3B

FC(F)(F)c1cccc(NC(=S)Nc2ccc(I)cc2)c1
CC50 (CCRF-SB): 9.1 µM | EC50 (Vaccinia virus): > 9.5 µM | CC50 [1]: 9.5 µM | EC50 [2]: > 9.5 µM | Activity (Escherichia coli [3]): inactive | Activity (Pseudomonas aeruginosa [4]): inactive | Activity (Pseudomonas aeruginosa [5]): inactive | Activity (Candida parapsilosis): inactive | EC50 (Human alphaherpesvirus 1): > 9.5 µM | Activity [6]: inactive | EC50 [7]: > 9.4 µM | EC50 (Coxsackievirus B5): > 9.5 µM | CC50 (WIL2-NS): 8 µM | EC50 [8]: > 9.5 µM | Activity (Escherichia coli [9]): inactive | Activity (Pseudomonas aeruginosa [10]): inactive | EC50 (Yellow fever virus): > 9.4 µM | EC50 (Poliovirus 1): > 9.5 µM | Activity (Candida albicans [11]): inactive | CC50 [12]: 9.4 µM | CC50 [13]: 10 µM | Activity (Candida albicans [14]): inactive | CC50 (CCRF-CEM): 8 µM | CC50 [15]: 9.5 µM | Activity (Escherichia coli [16]): inactive | EC50 [17]: > 10.5 µM
